From PubChem BioAssay
In the library only some 1.7% were active in any assay of this set; here they are far more common.
proCasp3 act: activators of human procaspase-3; P42574; recombinant procaspase-3 D3A, Ac-DEVD-pNA absorbance 405 nm; activation, % at 8.5 µM; 330,000 compounds, 0.11% hits; AID 463141;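 active means activation above the mean of all tested compounds plus 3 SD, cut at about 21% in these data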;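 further: 0% = DMSO alone and 100% = DMSO wells spiked with extra 5 µM PC-3 D3A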
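Technique: 405 nm absorbance of p-nitroaniline, reads at 0 and 120 min; Test system: Procaspase-3 D3A mutant; Incubation: 1 h enzyme-compound preincubation, then 2 h substrate reaction, 25 °C; Repeats: singlicate, each compound tested once; Benchmarks: low control DMSO wells, high control DMSO plus 5 µM PC-3 D3A.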
PolyA inhibitor: blocks polyadenylation in yeast reporter cells. 300,000 compounds, 0.02% hits. activity score, % at 12 µM. S. cerevisiae SKY197-pL101 polyadenylation reporter, beta-gal luminescence; efflux-impaired pdr1/pdr3 knockout yeast; score 100 = 6 SD above DMSO. AID 1875;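 active means lowest replicate activity score at least 50, where 100 means six control SD above control mean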;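 further: yeast exposed to compound for 9 h at 30 °C; higher score means more reporter readthrough which indicates perturbed polyadenylation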
Neddyl block: blocks human cullin neddylation | calls only at 25 µM | 360,000 compounds, 0.58% hits | TR-FRET cullin neddylation, biochemical; in the data active means inhibition above about 36%
proCasp7 act: activates human procaspase-7, counter-screen for procaspase-3 activators. P55210. recombinant procaspase-7, Ac-DEVD-pNA absorbance 405 nm; D23A/D198A/D206A triple mutant, cannot self-cleave; scale: DMSO 0, 5 µM enzyme 100. activation, % at 8.5 µM. 330,000 compounds, 0.093% hits;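 active means percent activation above the screen-wide mean plus 3 SD, cut at about 25% in these data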
Target sequence (P55210 whole entry D23A/D198A/D206A): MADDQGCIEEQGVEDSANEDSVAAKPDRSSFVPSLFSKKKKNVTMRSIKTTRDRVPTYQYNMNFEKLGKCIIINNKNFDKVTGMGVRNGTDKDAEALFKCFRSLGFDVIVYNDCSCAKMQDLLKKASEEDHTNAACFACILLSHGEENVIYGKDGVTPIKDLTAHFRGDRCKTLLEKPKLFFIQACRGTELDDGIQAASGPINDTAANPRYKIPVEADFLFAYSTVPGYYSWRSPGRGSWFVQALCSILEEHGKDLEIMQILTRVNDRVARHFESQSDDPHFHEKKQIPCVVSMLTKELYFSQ
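Assay system – Uncleavable procaspase-7 mutant enzyme · Quantity – 2 µM procaspase-7 mutant as dispensed · Times – 1 h preincubation, 2 h reaction · Dosing – single nominal 8.5 µM compound dose, 0.8% DMSO final · Buffer or medium – Zinc-free 50 mM HEPES buffer, pH 7.4, with NaCl and Triton X-100 · Detection – Epi-absorbance of released pNA at 405 nm, two timepoints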
IMP-1 inh-1: inhibitors of Pseudomonas aeruginosa IMP-1 metallo-beta-lactamase; purified IMP-1, nitrocefin hydrolysis, epi-absorbance fluorescence; inhibition, % at 5.6 µM; 290,000 compounds, 0.45% hits; AID 1556;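 active means inhibition above the mean plus 3 SD of all compounds in the same screening run, cut at about 4.5% in these data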;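 further: 0% = IMP-1 with DMSO and 100% = DMSO wells lacking enzyme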
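Material – recombinant IMP-1 enzyme, purified · Amount – IMP-1 0.2 nM before substrate addition · Medium – HEPES buffer pH 7.1 with ZnSO4 and Brij 35 · Timing – 25 °C, 15 min preincubation, 25 min reaction · Measured by – plate fluorescence quenching by hydrolysis product, ex 480/em 530 nm · Read-out – percent enzyme inhibition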
VIM-2 inh: inhibitors of Pseudomonas aeruginosa VIM-2 metallo-beta-lactamase. purified VIM-2, nitrocefin hydrolysis, epi-absorbance fluorescence. inhibition, % at 5.6 µM. 290,000 compounds, 0.89% hits;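 active means inhibition above the mean of all tested compounds plus 3 SD, cutoff set per screening run, cut at about 7.5% in these data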;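 further: red hydrolysis product quenches plate fluorescence so inhibitors raise well fluorescence; 0% = enzyme with DMSO and 100% = DMSO without enzyme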
IMP-1 inh-2: selectivity counter-screen for VIM-2 inhibitors: IMP-1 metallo-beta-lactamase inhibitors | shares compounds with VIM-2 inh | purified IMP-1, nitrocefin hydrolysis, epi-absorbance fluorescence | inhibition, % at 5.6 µM | 1,300 tested, under 10 active | AID 1856; call rule not given here;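 further: 0% = enzyme with vehicle and 100% = vehicle without enzyme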
VIM-2 FRET inh: counter-screen for VIM-2 inhibitors: epi-absorbance artifacts via FRET; shares compounds with VIM-2 inh; purified VIM-2, CCF2 FRET substrate hydrolysis; inhibition, % at 5.6 µM; 1,300 compounds, 23% hits;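 active means inhibition above the mean of all tested compounds plus 3 SD, cut at about 19% in these data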;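 further: 0% = VIM-2 plus DMSO and 100% = no enzyme wells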
TEM-1 inh: TEM-1 inhibition, counter-screen for VIM-2 inhibitors | shares compounds with VIM-2 inh | Purified TEM-1, nitrocefin hydrolysis, epi-absorbance fluorescence | inhibition, % at 5.6 µM | 1,300 compounds, 3% hits | AID 1866;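 active means inhibition above that campaign's mean inhibition plus 3 SD, cut at about 0.46% in these data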;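 further: 0% = TEM-1 with DMSO and 100% = TEM-1 with 100 µM potassium clavulanate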
Target sequence (P62593 whole entry, looked up): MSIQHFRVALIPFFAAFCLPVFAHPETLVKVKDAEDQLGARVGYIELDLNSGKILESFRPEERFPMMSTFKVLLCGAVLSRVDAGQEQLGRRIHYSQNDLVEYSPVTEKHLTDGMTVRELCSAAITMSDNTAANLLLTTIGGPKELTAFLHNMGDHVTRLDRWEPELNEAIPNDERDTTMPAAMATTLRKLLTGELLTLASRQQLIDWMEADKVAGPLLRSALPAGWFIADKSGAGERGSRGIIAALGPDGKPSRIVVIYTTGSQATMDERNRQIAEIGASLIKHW
VIM-2 inh conf: confirmation of P. aeruginosa VIM-2 metallo-beta-lactamase inhibitors | shares compounds with VIM-2 inh | purified VIM-2, nitrocefin hydrolysis, epi-absorbance | inhibition, % at 5.6 µM | 1,300 compounds, 96% hits;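 active means inhibition of the VIM-2 beta-lactamase enzyme above about 11% from the earlier first-round screen, limit read from the data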;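 further: 0% = VIM-2 with DMSO and 100% = buffer wells without enzyme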
* = called active by the depositor; i = inactive; ? = inconclusive; nt = no result shown.

SMILES	proCasp3 act	PolyA inhibitor	Neddyl block	proCasp7 act	IMP-1 inh-1	VIM-2 inh	IMP-1 inh-2	VIM-2 FRET inh	TEM-1 inh	VIM-2 inh conf
CCCc1nc(-c2ccccc2)c(-c2ccc(OC)c(OC)c2)c(=O)[nH]1	7	6	nt	2	-2	-1	nt	nt	nt	nt
O=C(O)COc1ccccc1/C=N/n1c(C2CCCCC2)n[nH]c1=S	nt	10	i	nt	-4	27*	-3	53*	-8	40*
N#C/C(=C\c1ccc2c(c1)OCO2)C(N)=S	-15	1	i	-25	-2	-2	nt	nt	nt	nt
O=C(CSc1nnc(-c2cccs2)n1CC1CCCO1)c1cc2ccccc2o1 (stereo unspecified)	-13	-3	i	-9	-2	14*	-4	31*	-9	17*
CCN1CCN(CCNC(=O)c2cc(Cl)c(NC(=O)C3=C(C)OCCS3)cc2OC)CC1	11	12	i	7	-3	24*	-2	4	-10	33*
OCC1(Cc2ccccc2)CCN(Cc2ccc(C(F)(F)F)cc2)CC1	2	-23	i	3	-2	0	nt	nt	nt	nt
COc1ccc(Nc2ncc(C(=O)O)c3ccccc23)cc1	0	6	i	2	-4	-3	nt	nt	nt	nt
CCOC(=O)C1(CCCc2ccccc2)CCN(C(=O)c2cncs2)CC1	-4	-4	i	3	-2	-1	nt	nt	nt	nt
CCOC(=O)c1ccccc1N/C=C1\CCCCC1=O	-3	-11	i	4	-3	14*	-2	24*	-4	27*
Cc1c(C)c2ccc(OCC(=O)NCc3ccccn3)cc2oc1=O	-3	5	nt	-1	-2	2	nt	nt	nt	nt
Cc1cc(C)nc(-n2nc(C)cc2NC(=O)CN2CCCC2)n1	2	17	i	9	-4	2	nt	nt	nt	nt
S=c1[nH]nc(-c2ccccc2)n1C1C=CCCC1 (stereo unspecified)	-13	-6	i	-20	-4	15*	-3	44*	-8	26*
O=C(CN1C(=O)S/C(=C\c2ccccc2F)C1=O)Nc1ccccc1O	-7	?	i	12	-2	1	nt	nt	nt	nt
Cc1cc(C)cc(NC2=NCC(=O)N2Cc2ccccc2)c1	1	-10	i	1	-3	-2	nt	nt	nt	nt
Cc1c(OCC(=O)NCCCn2ccnc2)ccc2c3c(c(=O)oc12)CCC3	5	8	i	4	-1	48*	-3	-8	-13	58*
O=[N+]([O-])c1ccc(Cl)c(-c2ccc(/C=N/n3cnnc3)o2)c1	1	2	i	0	-2	45*	-4	-1	-6	52*
Cc1cc(CNC(=O)c2ccc3nc(Cc4ccccc4F)oc3c2)nn1C	8	-1	i	6	0	-2	nt	nt	nt	nt
CC1CCN(c2ccccc2NC(=S)NC(=O)c2cccs2)CC1	-9	-17	i	-5	-4	-2	nt	nt	nt	nt
CC1(C)CC(NC(=O)COc2cc3oc(=O)c4c(c3cc2Cl)CCC4)CC(C)(C)N1	5	8	i	17	0	34*	-2	1	-7	41*
Cc1nc2nc(-c3ccco3)nn2c(C)c1Cl	1	2	nt	6	-3	3	nt	nt	nt	nt
O=C(O)c1ccccc1Nc1ccc([N+](=O)[O-])c2nonc12	-2	-7	i	-6	-6	22*	-5	51*	-14	27*
Clc1ccccc1-c1nn2c(-c3ccncc3)nnc2s1	-8	11	i	-1	-3	22*	-4	0	-8	55*
Cc1c(OCC(=O)NC2CC(C)(C)NC(C)(C)C2)ccc2c3c(c(=O)oc12)CCC3	3	-12	i	9	-4	32*	-1	1	-13	44*
COc1ccc(C)cc1Nc1c2c(nc3ccccc13)CCC2	3	-1	i	3	-1	19*	-3	0	-6	28*
CCn1c(CCNC(=O)c2cccs2)nnc1SCC(=O)Nc1cccc(Cl)c1	2	-1	i	-5	-4	-3	nt	nt	nt	nt
SMILES	proCasp3 act	PolyA inhibitor	Neddyl block	proCasp7 act	IMP-1 inh-1	VIM-2 inh	IMP-1 inh-2	VIM-2 FRET inh	TEM-1 inh	VIM-2 inh conf
COc1cc2c(cc1OC)/C(=C/C(=O)c1ccccc1F)NCC2	nt	-5	i	nt	-4	-1	nt	nt	nt	nt
Cc1coc2c(C)c3oc(=O)c(CCC(=O)NCCCn4ccnc4)c(C)c3cc12	4	-13	nt	5	4	31*	-2	-6	-12	36*
Cc1ccc(-c2cn3c(=S)[nH]nc3s2)cc1	-27	4	i	-22	-4	45*	-4	69*	-6	54*
C=CCn1c(=N)c(C(=O)NCCCOC)cc2c(=O)n3cccc(C)c3nc21	-8	-6	i	-11	0	25*	-4	-88	-8	29*
O=c1[nH]c(CN2CCN(c3ccc(F)cc3)CC2)nc2ccccc12	4	-3	i	5	-4	55*	-4	-2	-7	-1
Cc1ccc2nc(C)c(C)nc2c1N	3	-19	i	0	0	20*	-3	-5	-6	31*
N#Cc1c(NC(=O)C(=O)NCCCN2CCOCC2)sc2c1CCC2	-1	7	i	-15	-1	-2	nt	nt	nt	nt
O=[N+]([O-])c1cc(-c2ccc(/C=N/n3cnnc3)o2)ccc1Cl	7	-7	i	15	0	44*	-3	5	-5	58*
O=C(COc1ccc2c3c(c(=O)oc2c1)CCC3)NCc1ccccn1	1	9	i	1	1	17*	-3	-1	-7	23*
Cc1cc(N2C(=O)CC(N3CCN(c4ccc(C(=O)c5cccs5)cc4)CC3)C2=O)no1 (stereo unspecified)	-15	0	i	7	-2	13*	-4	0	-7	3
